# In ChEMBL document CHEMBL1131013, “Synthesis and evaluation of analogues of the partial agonist 6-(propyloxy)-4-(methoxymethyl)-beta-carboline-3-carboxylic acid ethyl ester (6-PBC) and the full agonist 6-(benzyloxy)-4-(methoxymethyl)-beta-carboline-3-carboxylic acid ethyl ester (Zk 93423) at wild type and recombinant GABAA receptors” (J Med Chem, 1998):
# Experiments:
# [1] = biological target: GABA-A receptor; anion channel; test: Displacement of [3H]flunitrazepam from GABA-A Benzodiazepine receptor of rat brain cortical membranes; type: cell membranes, Membrane
# Outline: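 Rat cerebral cortex homogenized in 50 mM Tris-citrate, pH 7.4, and washed by centrifugation (20000g). […] Nonspecific binding with 10 μM Ro15-1788. Ended by vacuum filtration. IC50 estimated from at least six inhibitor concentrations; mean ± SEM of at least three determinations.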
# [2] = biological target: GABA-A receptor; alpha-6/beta-3/gamma-2 (Homo sapiens, UniProt P18507+P28472+Q16445); test: Binding affinity measured using LtK- cell membranes expressing Gamma-aminobutyric acid A receptor alpha-6-beta-3-gamma-2
# Outline: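 Ltk- cells expressing human α6β3γ2, scraped into PBS and resuspended in 10 mM KH2PO4/100 mM KCl pH 7.4. 1 h at 4 °C to equilibrium, filtration, scintillation counting.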
# [3] = biological target: T1, GABA-A receptor; alpha-5/beta-3/gamma-2 (Homo sapiens, UniProt P18507+P28472+P31644); test: Binding affinity measured using LtK- cell membranes expressing Gamma-aminobutyric acid A receptor alpha-5-beta-3-gamma-2
# T1 sequence (P18507 whole entry): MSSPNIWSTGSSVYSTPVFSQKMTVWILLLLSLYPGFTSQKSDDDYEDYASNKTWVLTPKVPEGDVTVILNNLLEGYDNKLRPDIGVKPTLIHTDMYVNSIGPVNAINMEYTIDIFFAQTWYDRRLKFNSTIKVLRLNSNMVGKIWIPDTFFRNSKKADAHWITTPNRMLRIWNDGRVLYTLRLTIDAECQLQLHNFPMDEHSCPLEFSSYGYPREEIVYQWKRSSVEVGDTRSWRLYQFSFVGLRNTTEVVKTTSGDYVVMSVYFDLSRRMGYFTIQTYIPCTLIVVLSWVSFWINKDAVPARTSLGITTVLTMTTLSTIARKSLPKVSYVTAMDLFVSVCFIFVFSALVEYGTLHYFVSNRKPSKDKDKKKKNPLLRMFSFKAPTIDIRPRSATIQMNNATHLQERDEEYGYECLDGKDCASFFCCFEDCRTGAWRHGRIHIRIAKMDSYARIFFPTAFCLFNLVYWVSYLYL
# T1 sequence (P28472 whole entry): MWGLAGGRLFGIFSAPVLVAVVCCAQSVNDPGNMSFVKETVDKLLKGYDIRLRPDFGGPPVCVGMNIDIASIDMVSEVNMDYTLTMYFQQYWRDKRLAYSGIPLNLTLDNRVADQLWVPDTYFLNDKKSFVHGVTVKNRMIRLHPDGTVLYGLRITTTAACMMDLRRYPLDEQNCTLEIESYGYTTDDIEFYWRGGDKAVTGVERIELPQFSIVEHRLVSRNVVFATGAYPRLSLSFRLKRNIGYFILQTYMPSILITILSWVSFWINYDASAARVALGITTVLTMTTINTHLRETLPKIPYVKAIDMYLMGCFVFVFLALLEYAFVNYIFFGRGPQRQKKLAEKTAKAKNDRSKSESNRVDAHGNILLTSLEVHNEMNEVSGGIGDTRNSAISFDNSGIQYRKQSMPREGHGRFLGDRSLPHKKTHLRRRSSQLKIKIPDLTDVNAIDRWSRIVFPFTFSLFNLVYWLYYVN
# T1 sequence (P31644 whole entry): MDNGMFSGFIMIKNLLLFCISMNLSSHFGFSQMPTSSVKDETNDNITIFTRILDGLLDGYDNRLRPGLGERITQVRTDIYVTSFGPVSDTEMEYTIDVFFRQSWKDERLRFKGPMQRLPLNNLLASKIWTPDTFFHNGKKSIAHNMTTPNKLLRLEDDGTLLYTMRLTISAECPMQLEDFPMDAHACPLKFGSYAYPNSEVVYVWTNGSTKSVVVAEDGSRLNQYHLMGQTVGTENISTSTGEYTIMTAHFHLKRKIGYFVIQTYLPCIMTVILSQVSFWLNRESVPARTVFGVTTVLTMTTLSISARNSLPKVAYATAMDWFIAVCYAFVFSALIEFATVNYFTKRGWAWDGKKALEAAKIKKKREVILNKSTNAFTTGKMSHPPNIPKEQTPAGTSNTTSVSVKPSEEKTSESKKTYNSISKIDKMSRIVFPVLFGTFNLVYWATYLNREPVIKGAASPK
# [4] = biological target: T2, GABA-A receptor; alpha-1/beta-3/gamma-2 (Homo sapiens, UniProt P14867+P18507+P28472); test: Binding affinity measured using LtK- cell membranes expressing GABA alpha-1-beta-3-gamma-2 receptor
# T2 sequence (P14867 whole entry): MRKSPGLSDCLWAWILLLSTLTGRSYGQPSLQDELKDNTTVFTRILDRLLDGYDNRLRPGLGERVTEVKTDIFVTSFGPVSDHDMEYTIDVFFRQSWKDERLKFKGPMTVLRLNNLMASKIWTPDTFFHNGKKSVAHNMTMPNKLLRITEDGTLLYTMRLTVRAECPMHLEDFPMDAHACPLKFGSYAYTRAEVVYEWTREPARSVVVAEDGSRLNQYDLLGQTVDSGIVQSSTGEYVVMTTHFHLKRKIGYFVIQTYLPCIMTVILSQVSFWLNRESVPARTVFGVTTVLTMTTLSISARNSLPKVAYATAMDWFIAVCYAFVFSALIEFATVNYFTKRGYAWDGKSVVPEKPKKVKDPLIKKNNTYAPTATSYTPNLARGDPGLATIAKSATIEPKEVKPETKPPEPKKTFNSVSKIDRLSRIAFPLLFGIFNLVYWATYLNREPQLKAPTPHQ
# T2 sequence (P18507 whole entry): T1 sequence (P18507 whole entry)
# T2 sequence (P28472 whole entry): T1 sequence (P28472 whole entry)
# [5] = biological target: T3, GABA-A receptor; alpha-3/beta-3/gamma-2 (Homo sapiens, UniProt P18507+P28472+P34903); test: Binding affinity measured using LtK- cell membranes expressing GABA alpha-3-beta-3-gamma-2 receptor
# T3 sequence (P18507 whole entry): T1 sequence (P18507 whole entry)
# T3 sequence (P28472 whole entry): T1 sequence (P28472 whole entry)
# T3 sequence (P34903 whole entry): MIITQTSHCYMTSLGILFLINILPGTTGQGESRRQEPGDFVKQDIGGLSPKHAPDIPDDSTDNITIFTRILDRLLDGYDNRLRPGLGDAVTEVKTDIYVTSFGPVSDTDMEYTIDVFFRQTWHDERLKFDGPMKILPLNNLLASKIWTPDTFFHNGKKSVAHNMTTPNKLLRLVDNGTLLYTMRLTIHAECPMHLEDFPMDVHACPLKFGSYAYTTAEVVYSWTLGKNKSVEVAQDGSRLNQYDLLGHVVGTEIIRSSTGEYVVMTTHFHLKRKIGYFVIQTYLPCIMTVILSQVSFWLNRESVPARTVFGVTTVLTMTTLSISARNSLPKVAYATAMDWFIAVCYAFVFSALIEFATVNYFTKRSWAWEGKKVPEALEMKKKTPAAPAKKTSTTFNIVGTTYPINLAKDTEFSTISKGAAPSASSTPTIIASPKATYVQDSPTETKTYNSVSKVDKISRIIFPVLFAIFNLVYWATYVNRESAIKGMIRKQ
# [6] = biological target: T4, GABA-A receptor; alpha-2/beta-3/gamma-2 (Homo sapiens, UniProt P18507+P28472+P47869); test: Binding affinity measured using LtK- cell membranes expressing GABA alpha-2-beta-3-gamma-2 receptor
# T4 sequence (P18507 whole entry): T1 sequence (P18507 whole entry)
# T4 sequence (P28472 whole entry): T1 sequence (P28472 whole entry)
# T4 sequence (P47869 whole entry): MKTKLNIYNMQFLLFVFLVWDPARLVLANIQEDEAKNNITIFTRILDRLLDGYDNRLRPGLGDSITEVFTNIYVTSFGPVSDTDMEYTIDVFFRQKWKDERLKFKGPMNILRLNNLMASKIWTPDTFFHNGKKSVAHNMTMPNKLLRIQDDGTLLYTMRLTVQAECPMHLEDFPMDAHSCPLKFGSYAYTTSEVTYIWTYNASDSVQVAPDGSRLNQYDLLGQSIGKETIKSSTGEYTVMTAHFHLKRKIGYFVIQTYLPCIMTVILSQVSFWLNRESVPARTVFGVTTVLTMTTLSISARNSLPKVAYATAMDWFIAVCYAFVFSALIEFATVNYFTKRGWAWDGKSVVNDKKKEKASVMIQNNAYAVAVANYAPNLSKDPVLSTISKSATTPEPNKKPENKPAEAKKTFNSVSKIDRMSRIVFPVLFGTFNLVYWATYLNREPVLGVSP
# Sequence of GABA-A receptor; alpha-6/beta-3/gamma-2 (Q16445 whole entry, one chain of several): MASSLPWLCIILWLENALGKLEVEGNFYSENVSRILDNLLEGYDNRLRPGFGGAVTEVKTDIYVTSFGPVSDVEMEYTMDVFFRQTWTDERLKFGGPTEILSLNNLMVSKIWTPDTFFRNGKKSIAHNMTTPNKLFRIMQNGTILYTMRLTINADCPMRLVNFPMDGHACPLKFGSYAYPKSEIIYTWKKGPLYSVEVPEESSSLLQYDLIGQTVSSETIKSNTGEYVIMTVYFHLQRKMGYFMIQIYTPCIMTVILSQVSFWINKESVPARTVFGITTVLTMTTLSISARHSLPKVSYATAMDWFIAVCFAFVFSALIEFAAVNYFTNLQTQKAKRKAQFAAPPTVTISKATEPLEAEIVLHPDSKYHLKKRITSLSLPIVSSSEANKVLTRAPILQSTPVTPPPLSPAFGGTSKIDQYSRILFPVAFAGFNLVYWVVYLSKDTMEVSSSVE
Structure (SMILES),IC50 [1],Ki [2],Ki [3],Ki [4],Ki [5],Ki [6]
CCOC(=O)c1ncc2c(c1CC)c1cc(OCc3ccccc3)ccc1n2C,> 5000 nM,–,–,–,–,–
CCOC(=O)c1cc2c3cc(OCc4ccccc4)ccc3n(C)c2cn1,> 5000 nM,–,–,–,–,–
CCc1c(C(=O)OC)ncc2[nH]c3cc(OC)c(OC)cc3c12,–,134 nM,1 nM,5.7 nM,4 nM,8.3 nM
CC(C)COc1cc2c(cn1)[nH]c1ccccc12,–,> 10000 nM,1000 nM,24.9 nM,139 nM,124 nM
CCOC(=O)c1ncc2[nH]c3ccc(OCc4ccccc4)cc3c2c1COC,–,> 1000 nM,4.5 nM,4.1 nM,6 nM,4.2 nM
CCOC(=O)c1[nH]cc2nc3ccc(OCc4ccccc4)cc3c-2c1CC,–,> 10000 nM,67.3 nM,20.8 nM,58.7 nM,78.3 nM
CC(C)(C)OC(=O)c1cc2c3ccccc3nc-2c[nH]1,–,> 5000 nM,111 nM,0.72 nM,18.9 nM,15 nM
CCc1c(OC)[nH]cc2nc3cc(OC)c(OC)cc3c1-2,–,> 300 nM,> 300 nM,> 300 nM,> 300 nM,> 300 nM
CCOC(=O)c1ncc2c(c1CC)c1ccccc1n2C,–,> 10000 nM,> 1000 nM,> 1000 nM,> 1000 nM,> 1000 nM
CCCOc1ccc2c(c1)c1c(COC)c(C(=O)OCC)ncc1n2C,290 nM,–,–,–,–,–
CCCOc1[nH]cc2nc3ccc(OCc4ccccc4)cc3c-2c1COC,63.8 nM,–,–,–,–,–
CCOC(=O)c1cc2c(cn1)[nH]c1ccccc12,–,–,–,1.2 nM,–,–
CC(C)Oc1cc2c(cn1)[nH]c1ccccc12,–,> 10000 nM,> 10000 nM,283 nM,> 3000 nM,> 3000 nM
CCCCOc1cc2c(cn1)[nH]c1ccccc12,–,> 1000 nM,1000 nM,36.9 nM,245 nM,194 nM
CCCOc1ccc2[nH]c3cnc(C(=O)OCC)c(COC)c3c2c1,8.1 nM,1340 nM,2.4 nM,0.49 nM,2.2 nM,1.21 nM
CCCOc1cc2c(cn1)[nH]c1ccccc12,–,> 1000 nM,591 nM,5.3 nM,68.8 nM,52.3 nM
CCOC(=O)c1ncc2[nH]c3ccccc3c2c1COC,–,1150 nM,10.4 nM,0.6 nM,4.8 nM,2.8 nM

Structure (SMILES),IC50 [1],Ki [2],Ki [3],Ki [4],Ki [5],Ki [6]
CCCOc1ccc2[nH]c3cnc(C(=O)OC(C)C)c(COC)c3c2c1,30.8 nM,–,–,–,–,–
CCCOc1ccc2[nH]c3cnc(OCCC)c(COC)c3c2c1,43.2 nM,> 10000 nM,332 nM,24.6 nM,270 nM,214 nM
COCc1c(/N=C(/S)OC)[nH]cc2nc3ccc(OCc4ccccc4)cc3c1-2,176 nM,–,–,–,–,–
CCCOc1ccc2[nH]c3cnc(N=C=S)c(COC)c3c2c1,24.7 nM,–,–,–,–,–
CCOc1[nH]cc2nc3cc(OC)c(OC)cc3c-2c1CC,–,> 300 nM,> 300 nM,> 300 nM,> 300 nM,> 300 nM
CCCCCCCCOc1ccc2c(c1)c1c(CC)c(C(=O)OCC)ncc1n2C,> 1000 nM,–,–,–,–,–
COCc1c(N)[nH]cc2nc3ccc(OCc4ccccc4)cc3c1-2,271 nM,–,–,–,–,–
CCOC(=O)c1[nH]cc2nc3cc(OC)c(OC)cc3c-2c1CC,–,74.9 nM,3.3 nM,6.2 nM,4 nM,18.7 nM
CCC(C)Oc1cc2c3ccccc3nc-2c[nH]1 (stereo unspecified),–,> 10000 nM,> 10000 nM,245 nM,869 nM,818 nM
c1ccc(COc2cc3c4ccccc4nc-3c[nH]2)cc1,–,> 10000 nM,> 10000 nM,830 nM,> 3000 nM,> 3000 nM
CCOC(=O)c1[nH]cc2nc3ccc(OCc4cccc5ccccc45)cc3c-2c1COC,55.5 nM,> 1000 nM,323 nM,15.4 nM,293 nM,–
CCOC(=O)c1ncc2c(c1CC)c1cc(OCc3cccc4ccccc34)ccc1n2C,> 1000 nM,–,–,–,–,–
CC(C)CCOc1cc2c3ccccc3nc-2c[nH]1,–,> 10000 nM,> 3000 nM,350 nM,> 3000 nM,> 3000 nM
CCOC(=O)c1ncc2c(c1COC)c1cc(OCc3cccc4ccccc34)ccc1n2C,730 nM,–,–,–,–,–
COCc1c(C(=O)OC(C)C)ncc2[nH]c3ccc(OCc4ccccc4)cc3c12 [ABECARNIL],–,> 10000 nM,6 nM,12.4 nM,7.5 nM,15.3 nM
Cc1nnc2ccc(-c3cccc(C(F)(F)F)c3)nn12 [CI-218872],–,> 10000 nM,561 nM,57 nM,1160 nM,1960 nM
Cc1ccc(-c2nc3ccc(C)cn3c2CC(=O)N(C)C)cc1 [ZOLPIDEM],–,> 10000 nM,> 10000 nM,–,–,–
